Hits are enriched below; roughly 4.1% of the tested compounds scored in any of these assays.
hERG protect: shields human hERG channel from block by proarrhythmic agents. Q12809. activation (rescue from dofetilide block), less the hit threshold, % at 10 µM. 0.51% of 310,000 active. CHO-hERG, FluxOR thallium flux, dofetilide IC70 present;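 active = activation above the mean of controls blocked by dofetilide plus 5 SD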;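 note: thallium influx through hERG after potassium depolarization seen as dye fluorescence rise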
KCNQ1 pot: potentiates or activates the human KCNQ1 potassium channel; P51787; CHO-K1 KCNQ1, thallium flux FluxOR fluorescence; stronger effect = higher value; B-score at 10 µM; 0.35% of 310,000 active;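 active = fluorescence ratio B-score, a plate-corrected score, at least three library SD, with initial intensity B-score within 5 SD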
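Schedule – 37 °C overnight plating, 90-min dark dye load, 20-min compound pretreatment · System – stable KCNQ1 CHO-K1 line · Probe or stimulus – thallium- and potassium-containing depolarizing buffer · Measured by – kinetic FluxOR fluorescence, 10 s baseline plus 110 s post-stimulus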
KCNK9 inh: human KCNK9 channel inhibition | Q9NPC2 | 1.2% of 310,000 active | HEK293 KCNK9, FluxOR thallium flux fluorescence; stronger effect = lower value | B-score at 10 µM | AID 488922;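 active = ratio B-score over 3 SD below the library mean, with starting fluorescence within 5 SD of its mean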;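 note: negative B-score means less thallium flux so channel inhibition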
Target sequence (Q9NPC2 whole entry, looked up): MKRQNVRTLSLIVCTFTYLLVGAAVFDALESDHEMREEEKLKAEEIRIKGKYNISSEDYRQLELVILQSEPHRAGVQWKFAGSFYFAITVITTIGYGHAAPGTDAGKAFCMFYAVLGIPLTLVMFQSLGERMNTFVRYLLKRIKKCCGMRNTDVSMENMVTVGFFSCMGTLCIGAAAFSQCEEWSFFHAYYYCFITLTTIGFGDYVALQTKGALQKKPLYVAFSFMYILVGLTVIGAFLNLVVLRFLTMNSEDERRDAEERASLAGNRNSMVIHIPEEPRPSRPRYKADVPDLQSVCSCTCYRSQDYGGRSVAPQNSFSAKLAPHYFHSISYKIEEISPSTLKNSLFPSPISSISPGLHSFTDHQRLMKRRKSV
Cl transport mod: modulates chloride dependent transport by human KCC2; Q9H2X9; KCC2 cells, thallium flux FluoZin-2 fluorescence; B-score of Tl+ flux slope (higher = more flux/activation; lower = inhibition) at 10 µM; 2.2% of 190,000 active;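 active = thallium flux slope and its plate-corrected score both differing from the plate sample mean at a set confidence after two filtering rounds, in either direction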;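 note: slope of fluorescence scaled to starting intensity during 10 to 20 s after thallium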
KCNQ1 block: inhibitors of human KCNQ1 potassium channel | P51787 | CHO-K1 KCNQ1, FluxOR thallium flux fluorescence; stronger effect = higher value | B-score at 10 µM | AID 2642 | 1.3% of 310,000 active;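 active = compounds whose thallium flux B-score, printed positive for inhibition, exceeds three library SD while starting fluorescence stays within three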;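 note: channel opened by potassium depolarization with thallium stimulus after 20 min compound exposure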
KCNK3 inh: human KCNK3 channel inhibition, primary screen. CHO-KCNK3 thallium flux, FluxOR fluorescence; stronger effect = lower value. B-score at 10 µM. 0.84% of 340,000 active. AID 602410;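 active = B-score under library mean minus 4 SD, starting fluorescence ratio at most library mean plus 5 SD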;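 note: more negative B-score means stronger inhibition of thallium flux through KCNK3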
Target sequence (O14649 whole entry, looked up): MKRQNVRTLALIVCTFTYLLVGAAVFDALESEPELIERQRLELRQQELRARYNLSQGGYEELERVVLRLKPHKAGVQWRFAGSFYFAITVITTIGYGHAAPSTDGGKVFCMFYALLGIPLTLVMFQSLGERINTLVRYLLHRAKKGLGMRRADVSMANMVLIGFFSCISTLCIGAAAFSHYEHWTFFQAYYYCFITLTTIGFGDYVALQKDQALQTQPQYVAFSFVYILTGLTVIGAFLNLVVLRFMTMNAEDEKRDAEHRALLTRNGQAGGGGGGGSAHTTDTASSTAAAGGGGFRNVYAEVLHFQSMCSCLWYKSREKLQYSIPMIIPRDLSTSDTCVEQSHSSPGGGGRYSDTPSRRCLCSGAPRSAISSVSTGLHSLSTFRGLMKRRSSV
KCC2 sec1: confirmation of human KCC2 transport modulators; shares compounds with Cl transport mod; HEK293-KCC2, thallium flux, FluoZin2 fluorescence; stronger effect = higher value; normalised thallium flux (F/F0 slope) at 10 µM; 15% of 3,700 active; AID 1713;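 active = thallium flux slope above the same plate's solvent-only control mean plus 3 SD; inconclusive = the two replicate wells disagree; inactive = no significant difference from solvent-only control wells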
KCC2 bumet counter: thallium flux persisting under bumetanide in KCC2 cells, counter-screen secondary assay. shares compounds with Cl transport mod. HEK293-KCC2 + bumetanide/ouabain, thallium flux FluoZin2; stronger effect = higher value. normalized thallium flux at 10 µM. 49% of 3,700 active;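 active = thallium entry rate above the same plate's blocked-transporter control wells by more than 3 SD; inconclusive = the two repeat wells disagree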;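 note: raw slope of fluorescence over initial fluorescence between 10 and 20 s after thallium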
KCC2 sec2: KCC2 (human) modulation, second secondary assay; shares compounds with Cl transport mod; HEK293-KCC2, thallium flux FluoZin2 fluorescence; actives lie on both sides; F/F0 rise rate, 10–20 s post-thallium; normalized thallium flux at 10 µM; 23% of 3,700 active;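 active = thallium flux slope more than 3 SD above or below the plate's solvent-only control mean, mostly below; inconclusive = the two repeat wells disagreed; inactive = no significant shift from solvent-only controls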
HEK293 Tl flux: acts in parental HEK cells, KCC2 counter-screen | shares compounds with Cl transport mod | HEK293 parental cells, thallium flux FluoZin2, ouabain; baseline-ratio fluorescence slope, 10–20 s after thallium | thallium flux rate (normalised fluorescence) at 10 µM | 46% of 3,700 active | AID 1716;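 active = thallium flux rate significantly above the same plate's solvent-only control wells, beyond their mean plus 3 SD; inconclusive = the two replicate wells gave conflicting results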
KCC2 ouabain: confirmation of human KCC2 modulators with ouabain; HEK293-KCC2, thallium flux FluoZin2 fluorescence; bidirectional: low = inhibitor, high = activator; raw Tl+ flux slope (below DMSO = inhibition, above = activation) at 10 µM; AID 1717; shares compounds with Cl transport mod; 48% of 3,700 active;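 active = thallium flux slope beyond 3 SD from same-plate DMSO control mean in most replicates, usually higher, sometimes lower; inconclusive = repeat tests gave conflicting results; inactive = no significant difference from controls in most replicates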;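 note: slope of initial-normalized fluorescence between seconds 10 and 20 after thallium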
HEK293 Tl flux2: counter-screen for KCC2 modulators: effect in parental HEK293 cells. thallium flux FluoZin-2 fluorescence slope. thallium flux slope at 10 µM. 33% of 3,700 active. shares compounds with Cl transport mod;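 active = thallium flux slope above the same plate's solvent-control mean plus 3 SD in both duplicate wells; inconclusive = duplicate wells that disagreed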;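 note: run without ouabain in cells lacking the KCC2 cotransporter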
Of the large screens only hits and unclear results are named; the others gave an inactive call (follow-up assays come after a bar, where shown).

CCN(CC)C(=S)SCC(=O)Nc1ncc2c(n1)CC(C)(C)CC2=O	Cl transport mod 5.63 | KCC2 sec1 inactive | KCC2 bumet counter inactive | KCC2 sec2 inactive | HEK293 Tl flux inactive | KCC2 ouabain inactive | HEK293 Tl flux2 inactive
COc1ccc(OCC(=O)N(C)CC2COc3ccccc3O2)cc1 (stereo not drawn)	none (no result: hERG protect, KCNQ1 pot, KCNK9 inh, Cl transport mod, KCNQ1 block)
OCc1ccccc1CNCc1ccccc1	none (no result: Cl transport mod) | KCC2 sec1 inactive | KCC2 bumet counter inactive | KCC2 sec2 inactive | HEK293 Tl flux inactive | KCC2 ouabain inactive | HEK293 Tl flux2 inactive
COc1ccc(OC)c2sc(NNC(=O)COc3ccccc3)nc12	Cl transport mod 3.4 | KCC2 sec1 inactive | KCC2 bumet counter 0.012 | KCC2 sec2 inactive | HEK293 Tl flux 0.011 | KCC2 ouabain inconclusive | HEK293 Tl flux2 0.013
CCN(CC(=O)NCc1cccs1)C(=O)c1ccc(S(=O)(=O)Nc2ccccc2C)cc1	none (no result: Cl transport mod)
CCCCCn1c(N2CCC(Cc3ccccc3)CC2)nc2c1c(=O)[nH]c(=O)n2C	Cl transport mod -5.5 | KCC2 sec1 inactive | KCC2 bumet counter inactive | KCC2 sec2 inactive | HEK293 Tl flux inactive | KCC2 ouabain inactive | HEK293 Tl flux2 inactive
CCCn1c(N2CCC(Cc3ccccc3)CC2)nc2c1c(=O)[nH]c(=O)n2C	none (no result: Cl transport mod) | KCC2 sec1 inactive | KCC2 bumet counter inactive | KCC2 sec2 inconclusive | HEK293 Tl flux inconclusive | KCC2 ouabain 0.016 | HEK293 Tl flux2 inactive
S=c1[nH]nc(-c2ccccn2)n1/N=C/c1ccc(-c2ccccc2Br)o1	hERG protect 14, Cl transport mod 84 | KCC2 sec1 inactive | KCC2 bumet counter 0.14 | KCC2 sec2 0.17 | HEK293 Tl flux 0.14 | KCC2 ouabain 0.14 | HEK293 Tl flux2 0.15
O=C(O)c1ccc(C=C(c2nc3ccccc3s2)c2nc3ccccc3s2)cc1	Cl transport mod -5.25 | KCC2 sec1 inactive | KCC2 bumet counter inactive | KCC2 sec2 inactive | HEK293 Tl flux inactive | KCC2 ouabain inactive | HEK293 Tl flux2 inactive
Oc1[nH]c2ccc(Br)cc2c1N=NC(=S)NCC1CCCO1 (stereo not drawn)	Cl transport mod 35 | KCC2 sec1 0.014 | KCC2 bumet counter 0.048 | KCC2 sec2 inactive | HEK293 Tl flux inconclusive | KCC2 ouabain 0.036 | HEK293 Tl flux2 0.018
O=C(Cn1cnc2c(nnn2Cc2ccc(F)cc2)c1=O)N1CCCCC1	none (no result: Cl transport mod) | KCC2 sec1 inactive | KCC2 bumet counter inactive | KCC2 sec2 inactive | HEK293 Tl flux inactive | KCC2 ouabain 0.014 | HEK293 Tl flux2 inactive
CC1S/C(=N/N=C/c2ccco2)N(Cc2ccccc2)C1=O (stereo not drawn)	none (no result: Cl transport mod)
Cc1cc(C)c2nc(SC3CCOC3=O)cc(C)c2c1 (stereo not drawn)	Cl transport mod 11 | KCC2 sec1 inactive | KCC2 bumet counter inconclusive | KCC2 sec2 inactive | HEK293 Tl flux 0.011 | KCC2 ouabain inactive | HEK293 Tl flux2 inconclusive
C[C@@H]1C(=O)N(c2ccccc2)[C@@H]1c1ccncc1	none (no result: hERG protect, KCNQ1 pot, KCNK9 inh, Cl transport mod, KCNQ1 block)
O=C(NC(=S)NCCO)c1sc2ccccc2c1Cl	Cl transport mod 3.7 | KCC2 sec1 inactive | KCC2 bumet counter 0.011 | KCC2 sec2 inactive | HEK293 Tl flux 0.015 | KCC2 ouabain inactive | HEK293 Tl flux2 inactive
CCOC(=O)C1=C(CN2CCN(C(=O)c3ccco3)CC2)NC(=O)NC1c1ccccc1 (stereo not drawn)	none (no result: Cl transport mod)
Cc1cc(C)nc(Sc2nc(C)nc3c2oc2ccccc23)n1	none (no result: hERG protect, KCNQ1 pot, KCNK9 inh, Cl transport mod, KCNQ1 block) | KCC2 sec1 inactive | KCC2 bumet counter inactive | KCC2 sec2 inactive | HEK293 Tl flux inactive | KCC2 ouabain inactive | HEK293 Tl flux2 inactive
COc1ccc(C=C(NC(=O)c2ccccc2)C(=O)O)cc1OC	none (no result: hERG protect, KCNQ1 pot, KCNK9 inh, Cl transport mod, KCNQ1 block)
CN(C)C(=S)NC(=O)c1cccc(Cl)c1	Cl transport mod 21 | KCC2 sec1 inactive | KCC2 bumet counter 0.037 | KCC2 sec2 inactive | HEK293 Tl flux 0.025 | KCC2 ouabain 0.036 | HEK293 Tl flux2 0.022
CCc1ccc(Nc2nnc(SCC(=O)Nc3cccc(S(=O)(=O)NC4=NCCCCC4)c3)s2)cc1	Cl transport mod -7.4 | KCC2 sec1 inactive | KCC2 bumet counter 0.0078 | KCC2 sec2 0.026 | HEK293 Tl flux inactive | KCC2 ouabain 0.011 | HEK293 Tl flux2 inactive
C/C(=N\NC(=O)CNc1cccc(C(F)(F)F)c1)c1ccc(Br)cc1	none
COc1ccc(S(=O)(=O)N(C)CC(=O)O)c2ccccc12	Cl transport mod 3.02 | KCC2 sec1 inactive | KCC2 bumet counter inactive | KCC2 sec2 inactive | HEK293 Tl flux inactive | KCC2 ouabain inactive | HEK293 Tl flux2 inactive
CC(=O)Nc1cccc(-c2nc3ccccc3[nH]2)c1	none
CCc1ccc(Nc2nnc(SCC(=O)NC(=O)c3cccn3C)s2)cc1	Cl transport mod -4.9 | KCC2 sec1 inactive | KCC2 bumet counter inactive | KCC2 sec2 0.025 | HEK293 Tl flux inconclusive | KCC2 ouabain 0.012 | HEK293 Tl flux2 inactive
C/C(=N\NC(=S)NCc1ccccc1)c1ccc(Cl)s1	Cl transport mod 10 | KCC2 sec1 inactive | KCC2 bumet counter 0.0171 | KCC2 sec2 inactive | HEK293 Tl flux inconclusive | KCC2 ouabain 0.0261 | HEK293 Tl flux2 inactive
CC1(C)c2[nH]c3ccccc3c2C[C@@H]2C(=O)N(Cc3ccccc3)C(=O)N21	none (no result: Cl transport mod)
COc1ccc(C2c3sc(=O)[nH]c3SC3C(=O)N(c4ccccc4)C(=O)C32)cc1 (stereo not drawn)	Cl transport mod -5.9 | KCC2 sec1 inactive | KCC2 bumet counter 0.0087 | KCC2 sec2 0.022 | HEK293 Tl flux 0.0097 | KCC2 ouabain 0.011 | HEK293 Tl flux2 inactive
CCCCCCCCC(=O)NNC(=O)c1c(O)c2ccccc2n(CC)c1=O	Cl transport mod 9.5 | KCC2 sec1 inactive | KCC2 bumet counter 0.022 | KCC2 sec2 inactive | HEK293 Tl flux 0.019 | KCC2 ouabain 0.03 | HEK293 Tl flux2 0.019
